We go through 14 compounds from ChEMBL document CHEMBL4270609, “Purple acid phosphatase inhibitors as leads for osteoporosis chemotherapeutics” (Eur J Med Chem, 2018).

Structures are written as SMILES. Active and inactive are the calls of the source. The calls are words filed in the database; no cut-off is given here.

For one test, the target named is T1, Tartrate-resistant acid phosphatase type 5 (Sus scrofa) (UniProt P09889).
T1 sequence (whole entry): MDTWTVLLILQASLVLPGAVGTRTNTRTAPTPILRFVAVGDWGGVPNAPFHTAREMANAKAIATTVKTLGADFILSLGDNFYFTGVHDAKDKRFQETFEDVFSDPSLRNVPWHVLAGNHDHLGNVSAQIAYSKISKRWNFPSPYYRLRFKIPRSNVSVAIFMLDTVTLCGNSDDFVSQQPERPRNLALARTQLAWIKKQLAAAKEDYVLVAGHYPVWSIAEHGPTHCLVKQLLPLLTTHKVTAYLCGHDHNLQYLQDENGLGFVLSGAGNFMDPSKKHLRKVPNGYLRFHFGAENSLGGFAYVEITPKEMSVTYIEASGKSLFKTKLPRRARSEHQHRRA
Briefly: Inhibition of pig purple acid phosphatase Fe(3)Fe(2) state assessed as enzyme-inhibitor complex at 100 uM using pNPP as substrate by UV/Vis spectrophotometric method. The gist of the method:
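Used 5 mM pNPP substrate and 12 nM enzyme in 0.1 M acetate pH 4.9 with 25% DMSO at 25 °C. p-Nitrophenol formation was followed at 405 nm; result expressed as percentage inhibition.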
Turning to `O=C(O)[C@@H]1CSC(c2ccccc2O)N1` (some centres not stated), the inhibition result was “inactive”.

For the compound `O=C(O)[C@@H]1CSC(c2ccc(O)cc2)N1` (some centres not stated), the inhibition result was “inactive”.

With `Cc1ccc(C2N[C@H](C(=O)O)CS2)cc1` (some centres not stated), the inhibition result was “inactive”.

Regarding `O=C(O)[C@@H]1CSC(c2ccccc2)N1` (some centres not stated), the inhibition entry is “inactive”.

For `COc1ccc(C2N[C@H](C(=O)O)CS2)cc1` (some centres not stated), the inhibition result was “inactive”.

As for `O=C(O)[C@@H]1CSC(c2ccco2)N1` (some centres not stated), the inhibition entry is “inactive”.

`O=C(O)[C@@H]1CSC(c2c(O)ccc3ccccc23)N1` (some centres not stated): the inhibition entry is “inactive”.

Regarding `O=C(O)[C@@H]1CSC(c2cccc3ccccc23)N1` (some centres not stated), the inhibition result was “inactive”.

In another test the target is T2, Fe(3+)-Zn(2+) purple acid phosphatase (Phaseolus vulgaris) (UniProt P80366).
T2 sequence (whole entry): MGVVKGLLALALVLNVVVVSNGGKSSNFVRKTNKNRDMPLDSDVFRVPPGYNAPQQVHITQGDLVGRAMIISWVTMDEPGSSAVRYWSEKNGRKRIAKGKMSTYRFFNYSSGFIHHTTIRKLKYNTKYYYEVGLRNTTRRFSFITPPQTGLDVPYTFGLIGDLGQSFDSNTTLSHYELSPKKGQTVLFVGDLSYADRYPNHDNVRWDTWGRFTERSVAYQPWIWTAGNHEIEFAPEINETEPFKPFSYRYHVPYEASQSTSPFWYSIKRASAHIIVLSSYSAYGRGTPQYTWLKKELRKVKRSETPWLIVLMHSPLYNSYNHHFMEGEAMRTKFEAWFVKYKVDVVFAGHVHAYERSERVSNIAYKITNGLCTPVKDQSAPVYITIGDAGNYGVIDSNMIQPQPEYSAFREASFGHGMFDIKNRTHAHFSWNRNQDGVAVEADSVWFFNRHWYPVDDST
The test is described as follows: Competitive inhibition of red kidney bean purple acid phosphatase Fe(3)Fe(2) state assessed as enzyme-inhibitor complex using pNPP as substrate by UV/Vis spectrophotometric method. The gist of the method:
(§1)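 Pig PAP was from sow uterine fluid and pre-reduced to Fe(III)Fe(II) with 0.77 mM β-mercaptoethanol (10 min, 37 °C); rkbPAP was purified from red kidney beans. Assays ran at 25 °C, pH 4.9 (0.1 M acetate, 25% DMSO) with 12 nM enzyme, pNPP 1–12.5 mM and inhibitor 50–300 μM. p-Nitrophenol was read at 405 nm. Kic and Kiuc came from non-linear fit to the general inhibition equation.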
`O=C(O)c1csc(-c2cccc3ccccc23)n1`: the Kic was 185 µM.

As for `O=C(O)c1csc(-c2ccc(Cl)cc2)n1`, the Kic stood at 530 µM.

With `COc1ccc(-c2nc(C(=O)O)cs2)cc1`, the Kic was 400 µM.

On to `Cc1ccc(-c2nc(C(=O)O)cs2)cc1`, for which the Kic worked out at 340 µM.

With `O=C(O)c1csc(-c2ccccc2Cl)n1`, the Kic is 920 µM.

A further test deals with T2, Fe(3+)-Zn(2+) purple acid phosphatase (Phaseolus vulgaris). Briefly: Uncompetitive inhibition of red kidney bean purple acid phosphatase Fe(3)Fe(2) state assessed as enzyme-substrate-inhibitor complex using pNPP as substrate by UV/Vis spectrophotometric method. The gist of the method: as §1
For `COc1ccc(-c2nc(C(=O)O)cs2)cc1`, the Kiuc came out at 770 µM.

In a further test the target is T1, Tartrate-resistant acid phosphatase type 5 (Sus scrofa). The test is described as follows: Uncompetitive inhibition of pig purple acid phosphatase Fe(3)Fe(2) state assessed as enzyme-substrate-inhibitor complex using pNPP as substrate by UV/Vis spectrophotometric method. The gist of the method:
as §1
In the case of `O=C(O)c1csc(-c2cccc3ccccc23)n1`, the Kiuc came to 110 µM.

Turning to `O=C(O)c1csc(-c2ccccc2Cl)n1`, the Kiuc was found to be 350 µM.

For the next test the target is unchanged. The test is described as follows: Competitive inhibition of pig purple acid phosphatase Fe(3)Fe(2) state assessed as enzyme-inhibitor complex using pNPP as substrate by UV/Vis spectrophotometric method. The gist of the method:
as §1
As to `O=C(O)c1csc(-c2cccc3ccccc23)n1`, the Kic came out at 33 µM.

`O=C(O)c1csc(-c2ccc(Cl)cc2)n1`: the Kic is 49 µM.

With `O=C(O)c1csc(-c2ccccc2)n1`, the Kic was 190 µM.

For the compound `COc1ccc(-c2nc(C(=O)O)cs2)cc1`, the Kic amounted to 120 µM.

Regarding `Cc1ccc(-c2nc(C(=O)O)cs2)cc1`, the Kic came out at 42 µM.

Take `O=C(O)c1csc(-c2ccccc2Cl)n1`: the Kic came out at 630 µM.
